Shown are actives, neighbours in structure and some others; about 0.94% of the full set was active somewhere.
PKA-R1A activ: activates the PKA-R1A holoenzyme complex; P00514+P68181; PKA-R1A dissociation, Cy5-IP20 fluorescence polarization; scaled: DMSO 0%, 113 µM cGMP 100%; activation, % at 11.4 µM; 340,000 compounds, 0.083% hits; AID 504707;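 active means percent activation above the mean of all tested compounds plus 3 SD, cut at about 19% in these data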;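 further: higher means more PKAc released from R1A so a rise in polarization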
PKA-R2B act: PKA-R2B complex activation. PKA-R2B holoenzyme dissociation, Cy5-IP20 fluorescence polarization; R2B truncated from residue 108, S112A mutant; 0% DMSO only, 100% 113 µM cGMP. activation, % at 11.4 µM. 340,000 compounds, 0.079% hits. AID 504700;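 active means activation above a cutoff set at the mean over all compounds plus 3 SD, cut at about 18% in these data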;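 further: higher means more holoenzyme dissociation and a rise in polarization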
Target sequence (P31323 whole entry, looked up, other chains not shown, the tested form may be a part): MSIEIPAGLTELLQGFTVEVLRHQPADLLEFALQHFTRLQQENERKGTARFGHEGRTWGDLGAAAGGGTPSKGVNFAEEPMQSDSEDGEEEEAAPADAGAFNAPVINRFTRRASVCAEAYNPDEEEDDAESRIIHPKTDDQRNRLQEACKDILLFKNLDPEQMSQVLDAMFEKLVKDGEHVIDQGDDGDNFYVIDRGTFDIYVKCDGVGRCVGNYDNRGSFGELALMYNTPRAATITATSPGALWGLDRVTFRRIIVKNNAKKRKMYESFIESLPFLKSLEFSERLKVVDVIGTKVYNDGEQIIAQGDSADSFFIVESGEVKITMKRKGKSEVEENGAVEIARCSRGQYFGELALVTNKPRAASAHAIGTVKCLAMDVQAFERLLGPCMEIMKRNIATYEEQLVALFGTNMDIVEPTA
aDG glyco up: alpha-DG glycosylation activation. Pro5-aDG cells, alpha-DG glycosylation AlphaScreen (IIH6); 0% Pro5, 100% B10-LARGE cell signal. activation, % at 10 µM. 360,000 compounds, 0.22% hits;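 active means activation of at least 8% versus controls, or a plate z-score of at least 8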;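 further: Pro5 are CHO cells carrying HIG-tagged alpha-DG that lacks glycosylation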
CTSL1 counter: counter-screen for PFM18AAP inhibitors: inhibitors of F. hepatica cathepsin L1; recombinant F. hepatica cathepsin L1, Z-Leu-Arg-MCA fluorescence; inhibition, % at 5.96 µM; 300,000 compounds, 0.49% hits; AID 1906;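 active means inhibition above the mean of all tested compounds plus 3 SD, set per screening campaign, cut at about 17% in these data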
UCH37 inh: inhibitors of human deubiquitinating enzyme UCH37; Q9Y5K5; purified proteasome/UCH37, Ub-AMC cleavage fluorescence; inhibition, % (no concentration beside the values); 330,000 compounds, 0.33% hits; AID 588478;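 active means mean inhibition over replicate wells above about 20%, limit read from the data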
Target sequence (Q9Y5K5 whole entry, looked up): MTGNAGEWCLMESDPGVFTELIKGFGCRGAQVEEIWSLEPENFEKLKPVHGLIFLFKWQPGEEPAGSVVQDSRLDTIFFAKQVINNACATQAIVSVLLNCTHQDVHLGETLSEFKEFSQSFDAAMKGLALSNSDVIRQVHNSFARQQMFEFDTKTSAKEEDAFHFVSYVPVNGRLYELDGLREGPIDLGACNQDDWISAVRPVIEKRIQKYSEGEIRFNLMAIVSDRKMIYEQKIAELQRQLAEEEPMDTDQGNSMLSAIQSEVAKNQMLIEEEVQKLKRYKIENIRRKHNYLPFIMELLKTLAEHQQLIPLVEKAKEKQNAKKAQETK
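Test system – human UCH37 enzyme supplied as purified proteasome complex · Incubation – 30 min preincubation with enzyme, 25 min cleavage at room temperature · Detection – AMC fluorescence from Ub-AMC cleavage, excitation 355 nm, emission 460 nm · Benchmarks – no-proteasome wells (full inhibition) and compound-free wells (no inhibition)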
A number is an active result; 0 = inactive; - = no result shown.

SMILES | PKA-R1A activ | PKA-R2B act | aDG glyco up | CTSL1 counter | UCH37 inh
CC(C)(C)[C@@H]1CCC(=O)N(CC[C@H](N=[N+]=[N-])c2ccccc2)CC1 | 0 | 0 | 0 | 0 | 28
Cc1cc(C(=O)NN=Cc2cccnc2)n[nH]1 | - | - | - | - | 0
CC(=O)N(CN1C(=O)c2ccccc2C1=O)c1cccc(C)c1 | 0 | 0 | 0 | 0 | 0
COc1cccc(SCc2noc(C(=O)NCCN(C)C)c2C(=O)NCCN(C)C)c1 | 0 | 0 | 0 | 0 | 32
Cc1cc(NS(=O)(=O)c2ccccc2)c(C)c(Cl)c1O | 0 | 0 | 16 | 0 | 0
Cc1ccc(/C=N/NC(=O)NC2CCCCC2)o1 | 0 | 0 | 0 | 0 | -
CCCn1cc(C(CC(=O)O)C(=O)O)c2ccccc21 (centres undefined) | 0 | 0 | 0 | 17 | 0
COc1cc(CC(=O)OCC(=O)NC2CC2)cc(OC)c1OC | 0 | 0 | 0 | 46 | 0
Cc1ccc(/C=C/C(=O)NC2CCCCCCC2)o1 | 0 | 0 | 0 | 74 | 0
O=C(Cn1ncc2c1-c1ccccc1OC2)N(Cc1ccco1)C1CCCCC1 | 0 | 0 | 0 | 62 | 0
COC(=O)c1ccc(-c2ccc(C=NNC(=O)Cc3nnc(N)s3)o2)cc1 | - | - | - | - | 0
CC(=O)N(/N=C1\Sc2ccccc2C1=O)c1cccc(C)c1 | 0 | 0 | 0 | 88 | -
C=C1CCC[C@]2(C)C[C@H]3OC(=O)C(CNCCN(C)C)[C@H]3CC12 (some centres undefined) | 0 | 0 | 0 | 0 | 0
Cc1ccc(S(=O)(=O)NN=Cc2cc(Br)ccc2O)cc1 | - | - | - | - | 0
Cc1ccc(S(=O)(=O)/C(=C/Cl)NC(=O)c2ccccc2)cc1 | 0 | 0 | 0 | 97 | 0
Cc1nc2c(ccc3nc(NC(=O)c4ccc5c(c4)OCCO5)sc32)s1 | 0 | 0 | 0 | 0 | 0
Cc1ccc2[nH]c(C)c(/C=C/c3cc[n+](C)cc3)c2c1 | 0 | 0 | 0 | - | 22
O=C(CNC(=O)/C(=C\c1ccccc1)NC(=O)c1ccc(Br)cc1)OCc1ccccc1 | 0 | 0 | 0 | 0 | 0
CCOC(=O)c1c(C)[nH]c(C)c1C(=O)COC(=O)CNC(=O)C1CCCCC1 | 0 | 0 | 0 | 54 | 0
COc1cc(C=Nn2cnnc2)ccc1OS(=O)(=O)c1ccccc1[N+](=O)[O-] | - | - | - | - | 0
COc1cccc(-c2nc(NCc3ccccc3)c3ccccc3n2)c1O | 0 | 0 | 0 | 21 | 0
O=C(/C=C/c1ccco1)NCC1CCCO1 (centres undefined) | 0 | 0 | 0 | 34 | 0
CC(=NNC(N)=S)c1cc2ccc(O)cc2oc1=O | - | - | - | - | 0
CC(C)(C)NC(=O)C(=O)NN=Cc1cccs1 | - | - | - | - | 0
C/C(C=NNC(=O)c1ccncc1)=C\c1ccco1 | - | - | - | - | 23
SMILES | PKA-R1A activ | PKA-R2B act | aDG glyco up | CTSL1 counter | UCH37 inh
Cc1cc(C(=O)c2ccc(Cl)cc2)c(NC(=O)CCl)s1 | 0 | 0 | 0 | 0 | 0
O=C1C2C3C=CC(CC3)C2C(=O)N1c1ccccc1[N+](=O)[O-] (centres undefined) | 0 | 0 | 0 | 19 | 0
Cc1ccn2c(=O)nc(SCC(=O)N3CCCC3)nc2c1 | 0 | 0 | 0 | 17 | 0
CC(CC(=O)Nc1c(C)cc(C)cc1C)=NNC(=O)c1cnccn1 | - | - | - | - | 0
NS(=O)(=O)c1ccc(CCNCc2cc(Cl)ccc2OCc2ccccc2)cc1 | 0 | 0 | 0 | 0 | 0
ON=C1CCCc2c1nc(-c1ccccc1F)n2O | - | - | - | - | 0
O=C(c1cc(COc2ccc3ncccc3c2)on1)N1CCCC(O)C1 (centres undefined) | 0 | 0 | 0 | 0 | 0
Cc1ccc(CCNC(=O)CCNS(=O)(=O)c2ccc3c(c2)oc(=O)n3C)cc1 | 0 | 0 | 0 | 0 | 0
CCOc1ccc(S(=O)(=O)N2CCN(c3ccccc3)CC2)c2cccnc12 | 0 | 0 | 0 | 0 | 0
O=C(NN=Cc1cccs1)c1cc(-c2ccncc2)nc2ccccc12 | - | - | - | - | 0
COc1ccc2c(CCNC(=O)c3ccc([N+](=O)[O-])cc3)c[nH]c2c1 | 0 | 0 | 0 | 0 | 27
C=C1CCC[C@]2(C)C[C@H]3OC(=O)C(CNCC(C)C)[C@H]3CC12 (some centres undefined) | 0 | 0 | 0 | 0 | 21
O=C(O)c1ccc(NN=Cc2ccc3c(c2)OCO3)cc1 | - | - | - | - | 0
CN1CCc2c(sc(NC(=O)c3ccc(S(=O)(=O)N4CCOCC4)cc3)c2C(N)=O)C1 | 0 | 0 | 0 | 0 | 0
COc1ccc2[nH]c(=O)c(CN(C(=O)NC3CCCCC3)C3CCCCC3)cc2c1 | 0 | 0 | 0 | 0 | 0
COC(=O)[C@]12CCCCC=C1N(Cc1cccc3ccccc13)C(=O)[C@H](CC(=O)NCc1ccccc1)C2 | - | - | 0 | - | -
O=c1[nH]c(N2CCOCC2)cc2ccccc12 | 0 | 0 | 0 | 56 | 0
C(=Nn1cnnc1)c1ccc(OCc2ccccc2)cc1 | - | - | - | - | 0
CCCCCCCCCCCCCCCCn1cc[n+](C)c1 | 0 | 0 | 0 | 0 | 76
COc1cccc(NC(=O)c2ccc(NC(C)=O)cc2)c1 | 0 | 0 | 0 | 0 | 26
CC(C)NC(=O)N(C)C[C@H]1Oc2ccc(NC(=O)Nc3ccccc3)cc2C(=O)N([C@H](C)CO)C[C@@H]1C | 0 | 0 | 0 | - | 0
Cc1occc1C(=O)NNC(=S)NCc1ccc(Cl)cc1 | 0 | 0 | 0 | 0 | 0
Cc1cc(CNC(=O)COc2ccc(F)cc2F)c2ccccc2n1 | 0 | 0 | 0 | 0 | 0
COc1ccc(-n2c(=O)c3ccccc3n(Cc3cccc(C)c3)c2=O)cc1OC | 0 | 0 | 0 | 0 | 0
CCN1CCCC1CNC(=O)c1ccc2c(c1)N(Cc1ccccc1F)C(=O)c1ccccc1S2(=O)=O (centres undefined) | 0 | 0 | 0 | 52 | 0
SMILES | PKA-R1A activ | PKA-R2B act | aDG glyco up | CTSL1 counter | UCH37 inh
Cc1nn(CC(=O)NN=Cc2ccc(F)cc2)c(C)c1[N+](=O)[O-] | - | - | - | - | 0
CC1=CC(=C2N=C(c3ccccc3)OC2=O)C=C(C)O1 | 0 | 0 | 0 | 0 | 0
COc1ccccc1NC(=S)N(CCc1ccc(OC)c(OC)c1)Cc1ccccn1 | 0 | 0 | 0 | 18 | 0
CC(=NNC(=O)c1ccccc1O)c1ccc(N2C(=O)C3CCCCC3C2=O)cc1 (centres undefined) | - | - | - | - | 0
COCCNC(=O)c1onc(CSc2cccc(OC)c2)c1C(=O)O | 0 | 0 | 0 | 0 | 0
Cn1c(=O)c2c(nc(NCC3CCCO3)n2Cc2ccccc2)n(C)c1=O (centres undefined) | 0 | 0 | 0 | 0 | 26
Cc1c(O)ccc(/C=N/Nc2ncccc2[N+](=O)[O-])c1O | 0 | 0 | 5.8 | 0 | -
CC1=CC(=C(c2ccc(O)c(C)c2)c2ccccc2S(=O)(=O)O)C=CC1=O | - | - | - | - | 0
O=C(CN(Cc1ccccc1)C(=O)CCl)c1cccc(Br)c1 | 0 | 0 | 0 | 75 | 0
O=C(CSc1nnc(CNC(=O)c2cccs2)o1)Nc1cccc(Cl)c1 | 0 | 0 | 0 | 0 | 0
CCOC(=O)Cc1nn(Cc2ccc(Cl)cc2)c(=O)c2ccccc12 | 0 | 0 | 0 | 18 | 0
ON=C(c1ccccc1)c1nccc2ccccc12 | - | - | - | - | 0
COc1ccc(-[n+]2c(C)cc(/C=C3\Sc4ccccc4N3C)cc2C)cc1 | 0 | 0 | 0 | 0 | 24
